Assay [1] addresses T1, Transient receptor potential cation channel subfamily V member 1 (Homo sapiens, UniProt Q8NER1). As to the kind of experiment: Antagonist activity at human TRPV1 expressed in CHO cells assessed as inhibition of pH-induced activity by FLIPR assay. The format is cell-based.
Assay [2] concerns Mus musculus. As to the kind of experiment: Analgesic activity in mouse assessed as inhibition of formalin-induced response at 0.1 mg/kg, po. It is filed as functional. The procedure, abridged:
(§1)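 Formalin test in mice after oral dosing. Values are tabulated as MPE and described as % inhibition of the nociceptive response.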

Assay [3] has as its target T1, Transient receptor potential cation channel subfamily V member 1. Kind of assay: Antagonist activity at human TRPV1 expressed in CHO cells assessed as inhibition of capsaicin-induced activity by FLIPR assay. The format is cell-based.
Assay [4] shares this target. As to the kind of experiment: Antagonist activity at human TRPV1 expressed in CHO cells assessed as inhibition of N-arachidonoyl dopamine-induced activity by FLIPR assay. The format is cell-based.
The test system of assay [5] is Mus musculus. As to the kind of experiment: Inhibition in capsaicin-induced hypothermia in mouse at 0.3 mg/kg, po 15 min before capsaicin challenge measured 30 mins post capsaicin treatment. The format is functional.
For assay [6], the system named is Mus musculus. As to the kind of experiment: Analgesic activity in mouse assessed as inhibition of formalin-induced response at 0.3 mg/kg, po. It is filed as functional. The procedure, abridged:
as §1

The target in assay [7] is T1, Transient receptor potential cation channel subfamily V member 1. Kind of assay: Antagonist activity at human TRPV1 expressed in CHO cells assessed as inhibition of heat at 45 degC-induced activity by FLIPR assay. It is filed as cell-based.
In assay [8] the test system is Mus musculus. Kind of assay: Inhibition in capsaicin-induced hypothermia in mouse at 10 mg/kg, po 15 min before capsaicin challenge measured 30 mins post capsaicin treatment. The format is functional.
The test system of assay [9] is Mus musculus. As to the kind of experiment: Inhibition in capsaicin-induced hypothermia in mouse at 1 mg/kg, po 15 min before capsaicin challenge measured 30 mins post capsaicin treatment. The format is functional.
Assay [10] concerns Mus musculus. As to the kind of experiment: Inhibition in capsaicin-induced hypothermia in mouse at 0.1 mg/kg, po 15 min before capsaicin challenge measured 30 mins post capsaicin treatment. It is filed as functional.
Assay [11] concerns Mus musculus. As to the kind of experiment: Analgesic activity in mouse assessed as inhibition of formalin-induced response at 1 mg/kg, po. The format is functional. The procedure, abridged: as §1
The subject of assay [12] is Mus musculus. As to the kind of experiment: Inhibition in capsaicin-induced hypothermia in mouse compound dosed orally before capsaicin challenge measured 30 mins post capsaicin treatment. It is filed as functional, organism-based.

Structures are written as SMILES.

T1 sequence (Q8NER1 whole entry): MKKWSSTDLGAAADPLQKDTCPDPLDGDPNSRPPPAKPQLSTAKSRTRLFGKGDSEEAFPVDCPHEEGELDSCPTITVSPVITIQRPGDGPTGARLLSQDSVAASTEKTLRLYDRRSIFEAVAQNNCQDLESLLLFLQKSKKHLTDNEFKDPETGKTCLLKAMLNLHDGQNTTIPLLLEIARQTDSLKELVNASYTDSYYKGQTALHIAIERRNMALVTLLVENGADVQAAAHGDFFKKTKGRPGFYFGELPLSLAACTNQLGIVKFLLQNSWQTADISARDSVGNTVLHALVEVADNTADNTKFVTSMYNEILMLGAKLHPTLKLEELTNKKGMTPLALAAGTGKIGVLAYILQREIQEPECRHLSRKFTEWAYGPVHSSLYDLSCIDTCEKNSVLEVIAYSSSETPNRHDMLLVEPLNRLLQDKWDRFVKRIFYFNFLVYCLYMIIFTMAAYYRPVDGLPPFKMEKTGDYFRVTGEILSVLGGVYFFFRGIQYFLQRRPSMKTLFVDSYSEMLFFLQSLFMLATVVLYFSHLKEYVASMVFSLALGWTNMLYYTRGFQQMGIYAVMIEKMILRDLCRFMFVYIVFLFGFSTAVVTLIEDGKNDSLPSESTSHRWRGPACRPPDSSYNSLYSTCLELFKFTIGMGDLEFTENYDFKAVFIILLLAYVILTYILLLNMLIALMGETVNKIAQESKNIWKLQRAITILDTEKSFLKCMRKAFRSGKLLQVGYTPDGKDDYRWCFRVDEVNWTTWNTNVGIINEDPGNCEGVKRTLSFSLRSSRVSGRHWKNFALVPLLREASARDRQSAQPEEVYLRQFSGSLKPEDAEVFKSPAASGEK

Take `CCCCOc1nc(C(F)(F)Cl)ccc1CNC(=O)C(C)c1ccc(NS(C)(=O)=O)c(F)c1` (stereo not drawn): the IC50 in [1] is 8.3 nM; in [7] it was 7 nM. In addition, the MPE in the assay with Mus musculus [2] is given as 56%; in the assay on Mus musculus [6], 73%. Further, the Ki in assay [3] (read-out: Ki) worked out at 0.3 nM; in [4] it was 0.02 nM. For the same molecule, in the assay on Mus musculus [5], at 0.3 mg/kg the inhibition in vivo was 43%.

`CC(C(=O)NCc1ccc(C2CC2)nc1N1CCCCC1)c1ccc(NS(C)(=O)=O)c(F)c1` (stereo not drawn): in assay [3] (read-out: Ki), the Ki amounted to 1.1 nM.

In the case of `CC(C(=O)NCc1ccc(C(F)(F)Cl)nc1SC1CCCCC1)c1ccc(NS(C)(=O)=O)c(F)c1` (stereo not drawn), the Ki in assay [3] (read-out: Ki) is 3 nM.

Take `CCCCCCOc1nc(C(F)(F)F)cc(C)c1CNC(=O)C(C)c1ccc(NS(C)(=O)=O)c(F)c1` (stereo not drawn): the Ki in assay [3] (read-out: Ki) was found to be 100 nM.

As for `CC(C(=O)NCc1ccc(C(F)(F)Cl)nc1OC1CCCC1)c1ccc(NS(C)(=O)=O)c(F)c1` (stereo not drawn), the inhibition constant (Ki) in assay [4] is 0.04 nM. In addition, in the assay on Mus musculus [5], the inhibition in vivo at 0.3 mg/kg was 41%. In the assay on Mus musculus [8], this molecule returned an inhibition in vivo at 10 mg/kg of 92%. 1 mg/kg produced 60% inhibition in vivo in the assay on Mus musculus [9]. Besides, the inhibition in vivo at 0.1 mg/kg with Mus musculus [10] was found to be 23%. Also, the MPE in the assay with Mus musculus [6] was determined as 29%; in the assay on Mus musculus [11], 15%. Further, the inhibition result in the assay on Mus musculus [12] was “Dose-dependent effect”. For the same molecule, the IC50 in assay [7] came to 19.3 nM.

For `CC1CCN(c2nc(C3CC3)ccc2CNC(=O)C(C)c2ccc(NS(C)(=O)=O)c(F)c2)CC1` (stereo not drawn), in [3] (read-out: Ki), the inhibition constant (Ki) was 0.9 nM.

In the case of `CC(C(=O)NCc1ncc(C(F)(F)F)cc1N1CCCC1)c1ccc(NS(C)(=O)=O)c(F)c1` (stereo not drawn), the inhibition constant (Ki) result in [3] (cho) is listed as “Not Active”.

Turning to `CC(C(=O)NCc1ccc(C(F)(F)Cl)nc1N1CCCCCC1)c1ccc(NS(C)(=O)=O)c(F)c1` (stereo not drawn), the Ki in [3] (read-out: Ki) stood at 0.5 nM.

`CC(C(=O)NCc1ncc(C(F)(F)F)cc1N1CCCCC1)c1ccc(NS(C)(=O)=O)c(F)c1` (stereo not drawn): the Ki in assay [3] (read-out: Ki) was found to be 28.6 nM.

Take `CC1CC(C)CN(c2nc(C(F)(F)Cl)ccc2CNC(=O)C(C)c2ccc(NS(C)(=O)=O)c(F)c2)C1` (mixture of isomers): in assay [3] (read-out: Ki), the Ki was determined as 1 nM.

Consider `CC(C(=O)NCc1ccc(C(F)(F)Cl)nc1N1CCCCC1)c1ccc(NS(C)(=O)=O)c(F)c1` (stereo not drawn), for which the inhibition constant (Ki) in assay [3] (read-out: Ki) was 1.3 nM.

In the case of `CC1CCN(c2nc(C(F)(F)F)ccc2CNC(=O)C(C)c2ccc(NS(C)(=O)=O)c(F)c2)CC1` (stereo not drawn), the IC50 in assay [1] was 15.8 nM. The Ki in [4] turned out to be 0.02 nM.

`CC1CCN(c2nc(-c3ccc(F)cc3)ccc2CNC(=O)C(C)c2ccc(NS(C)(=O)=O)c(F)c2)CC1` (stereo not drawn): the Ki in assay [3] (read-out: Ki) turned out to be 59 nM.

For the origin of these results see ChEMBL document CHEMBL3407481, “Pyridine C-region analogs of 2-(3-fluoro-4-methylsulfonylaminophenyl)propanamides as potent TRPV1 antagonists” (Eur J Med Chem, 2015).
